Source: PubChem BioAssay (Broad Institute)
SIRT5 block: inhibitors of human sirtuin-5 desuccinylase; Purified SirT5, succinyl-peptide AMC, trypsin-coupled fluorescence; Q9NXA8; inhibition, % at 15 µM; 1.1% of 330,000 active; in the data active means inhibition above about 15%
PDI turbidity: inhibitors of human protein disulfide isomerase. P07237. PDI insulin aggregation turbidity, A650, 90 min. inhibition, % at 10 µM. 0.052% of 350,000 active. AID 588391;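 active means mean inhibition across replicates of 30% or more, whatever share of single replicates reach that level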
Target sequence (P07237 whole entry, looked up): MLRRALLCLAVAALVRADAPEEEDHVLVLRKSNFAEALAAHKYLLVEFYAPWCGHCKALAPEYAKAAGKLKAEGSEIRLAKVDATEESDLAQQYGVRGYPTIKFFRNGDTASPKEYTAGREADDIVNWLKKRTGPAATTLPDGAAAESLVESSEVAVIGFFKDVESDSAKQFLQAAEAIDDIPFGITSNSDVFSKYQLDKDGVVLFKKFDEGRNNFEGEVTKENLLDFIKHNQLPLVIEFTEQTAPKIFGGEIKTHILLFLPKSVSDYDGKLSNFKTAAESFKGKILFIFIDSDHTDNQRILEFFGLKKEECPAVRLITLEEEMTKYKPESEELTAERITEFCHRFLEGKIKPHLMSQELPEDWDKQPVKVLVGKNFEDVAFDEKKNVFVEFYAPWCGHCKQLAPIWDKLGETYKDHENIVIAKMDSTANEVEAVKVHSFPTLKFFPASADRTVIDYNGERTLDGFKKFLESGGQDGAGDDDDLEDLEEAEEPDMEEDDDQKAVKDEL
MLL AF4-AF9 inh: MLL-AF4/AF9 protein interaction inhibition; P42568; AlphaScreen, biotin-AF4 peptide binding to FLAG-AF9; inhibition, % at 10 µM; 0.47% of 350,000 active; AID 651704;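 active means every replicate reaching a set inhibition limit, whatever the replicate mean, cut at about 25% in these data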;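 further: 0% = plate neutral control median and 100% = total signal loss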
FN deposition inh: fibronectin deposition inhibition; inhibition, % at 12.6 µM; 0.086% of 350,000 active; AH1F fibroblasts, Alexa488-fibronectin deposition fluorescence, overnight; AID 743247;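 active means mean inhibition across replicates of 30% or more, regardless of how many single replicates reach that level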;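 further: positive control wells lacked labelled fibronectin entirely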
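Material: AH1F fibroblasts assembling fluorescent fibronectin matrix; amount: 10000 AH1F cells/well; medium: DMEM, 2% serum; reagent: Alexa488-fibronectin, 24 nM final in well; dosing: single compound dose, delivered by pin transfer; incubation: 1 h adhesion, overnight exposure; detection: fluorescence after three HBSS washes, excitation 485 nm, emission 525 nm; measure: fibronectin deposition inhibition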
ERp5 inh: blocks human ERp5 reductase activity on insulin | ERp5 insulin aggregation, absorbance 650 nm, 90 min | Q15084 | inhibition, % at 9.99 µM | 0.05% of 350,000 active;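 active means mean replicate inhibition above about 25%, with every replicate also reaching it, limit read from the data, passing the limit was not always enough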
An asterisk follows results filed as active; · = no result shown; ! = repeats disagree. This is a sample that favours compounds with a hit; in the whole collection about 1.3% have one here.

SMILES | SIRT5 block | PDI turbidity | MLL AF4-AF9 inh | FN deposition inh | ERp5 inh
CN(C)CCCNC(=O)C[C@@H]1C=C[C@H](NS(=O)(=O)c2ccccc2)[C@@H](CO)O1 | 15* | · | 2 | · | -3
NC(=O)N/N=C/c1sc(N2CCCCC2)nc1-c1cccs1 | 4 | -11 | 30* | -20 | 5
CC1=C(C(=O)N(C(C)C)C(C)C)CC(CC(=O)NC2CCCCC2)C(=O)N1CCCN1CCCC1=O (stereo unspecified) | 33* | · | -2 | · | -7
O=C(C[C@@H]1CC[C@H]2[C@@H](COC[C@@H](O)CN2S(=O)(=O)c2ccc(F)cc2)O1)NCC1CCCCC1 | 2 | · | 31* | -7 | 0
O=C(COC(=O)/C=C/c1ccc(Cl)cc1)NCCC1=CCCCC1 | · | 14 | · | 32* | ·
COc1ccc2c3c(n(C)c2c1)[C@@H](CO)NCC31CN(Cc2ccc(-c3ccccn3)cc2)C1 | -3 | · | 45* | 8 | 2
CC(C)(Sc1ccc(CCN(CCCCC2CCCCC2)C(=O)NC2CCCCC2)cc1)C(=O)O | 26* | 5 | -7 | -9 | 6
C[C@H]1CCCCO[C@H](CN(C)S(=O)(=O)c2ccc(Cl)cc2)[C@@H](C)CN([C@@H](C)CO)C(=O)c2cc(NS(C)(=O)=O)ccc2O1 | -4 | · | 2 | · | -2
C[C@@H]1CN([C@H](C)CO)C(=O)c2cc(NC(=O)NC3CCCCC3)ccc2O[C@@H](C)CCCCO[C@@H]1CN(C)Cc1ccc(Cl)c(Cl)c1 | 24* | · | 5 | -5 | 4
Cc1cccc(NCC(=O)N/N=C/c2cccc(Br)c2)c1 | 2 | 0 | 0 | -10 | 0
O=C(Cc1ccccc1Cl)Nc1cccc(S(=O)(=O)N2CCOCC2)c1 | 2 | 7 | -12 | 3 | 0
Cc1ccc(S(=O)(=O)Nc2ccc3c(c2)CC(=O)N([C@H](C)CO)C[C@H](C)[C@@H](CN(C)Cc2ccc(Cl)c(Cl)c2)O3)cc1 | 1 | · | -1 | -4 | -4
C/C=C/c1ccc([C@H]2[C@@H](CN(C)C(C)=O)N(C(=O)NC(C)C)[C@H]2CO)cc1 | · | · | · | -3 | ·
N=c1c(C(=O)NC2CCCCC2)cc2c(=O)n3ccccc3nc2n1Cc1ccc(F)cc1 | 23* | 5 | 0 | 3 | 0
CCCC(=O)Nc1ccc2c(c1)nc(CCNC(=O)c1ccccc1)n2C | -5 | -8 | 3 | · | 3
C[C@H]1CCCCO[C@H](CN(C)C(=O)CCC(F)(F)F)[C@@H](C)CN([C@@H](C)CO)C(=O)c2cc(NS(=O)(=O)c3ccc(Cl)cc3)ccc2O1 | 15* | · | 0 | -3 | 9
C[C@@H]1CN([C@@H](C)CO)C(=O)c2cccc(NS(=O)(=O)c3ccc(F)cc3)c2O[C@H]1CN(C)C(=O)Nc1ccccc1 | 22* | · | -3 | · | -9
CC(=O)c1ccc(C(=O)N2CCCC(CNC(=O)c3ccccc3Cl)C2)cc1 (stereo unspecified) | -1 | -3 | -1 | -5 | -11
C#CCOCCOCCOCCNc1nc(N2CCN(C(=O)[C@H](CCCN=C(N)N)n3cc(C(N)[C@@H](C)CC)nn3)CC2)nc(N2CCN(C(=O)[C@H](CC(N)=O)n3cc([C@@H](N)C(C)C)nn3)CC2)n1 (stereo partly specified) | · | 2 | · | 5 | 1
COc1ccccc1Oc1ccc(S(=O)(=O)N2CCCCC2C)cc1 (stereo unspecified) | 7 | -4 | 1 | -5 | 2
C[C@H]1CN([C@@H](C)CO)C(=O)c2c(c3ccccc3n2C)-c2ccccc2CO[C@@H]1CN(C)C(=O)c1cc(Cl)cc(Cl)c1 | 1 | · | 7 | 2 | 0
Cc1noc(C)c1CSCC(=O)Nc1ccccc1N1CCCC1 | 16* | -3 | -10 | 2 | -2
CCCCNC(=O)CCC(=O)Nc1ccc2nc(N3CCC(C)CC3)cc(C)c2c1 | 0 | 2 | 3 | -7 | -3
Cc1ccc(NC(=O)C(c2ccccc2)N(C)C)cc1Cl (stereo unspecified) | · | -12 | · | · | ·
Cn1c(=O)[nH]c(=O)c2c1nc(SCC(=O)O)n2CCOc1ccccc1 | 0 | -29 | 2 | 3 | -1
SMILES | SIRT5 block | PDI turbidity | MLL AF4-AF9 inh | FN deposition inh | ERp5 inh
CC(=O)c1ccc2c(c1)C1C=CCC1C(C(=O)O)N2 (stereo unspecified) | 32* | 14 | -12 | · | 1
COCC(=O)N1CC2(CCN(Cc3ccc(Cl)cc3)CC2)c2c([nH]c3cc(OC)ccc23)[C@@H]1CO | 0 | · | 19 | · | 1
Cc1sc(N/N=C/c2ccco2)nc1-c1ccccc1 | 0 | -1 | 25* | -3 | 3
CCN(CC)C(=O)C1CCCN(Cc2ccc3ccccc3c2)C1 (stereo unspecified) | 46* | -1 | -1 | 3 | 4
O=C(Nc1ccc2c(c1)OCO2)N[C@H]1CC[C@H](CCNC(=O)C2CC2)O[C@@H]1CO | 31* | · | -4 | -4 | -2
COc1cccc(/C=C2/Sc3ccc(C(=O)NCCN4CCCC4)cc3NC2=O)c1 | 1 | -3 | 37* | 20 | -1
Cc1cc(C(=O)Nc2cccc3c2O[C@H](CN(C)CC2CC2)[C@H](C)CN([C@H](C)CO)C3=O)n(C)n1 | 16* | · | -3 | · | 0
C/C(=C\c1ccco1)C1C(C#N)=C(N)Oc2n[nH]c(-c3ccccc3)c21 (stereo unspecified) | · | -1 | · | · | ·
COc1ccc(S(=O)(=O)Nc2ccc3c(c2)CC(=O)N([C@@H](C)CO)C[C@@H](C)[C@@H](CN(C)Cc2ccc(C(F)(F)F)cc2)O3)cc1 | 5 | · | -1 | -5 | -6
Cc1ccc(S(=O)(=O)N2[C@@H](c3ccccc3)C(C(=O)O)=CC[C@H]2c2cccs2)cc1 | -1 | 4 | -2 | 0 | -1
O=C(C[C@@H]1CC[C@@H]2[C@H](COC[C@H](O)CN2C(=O)Nc2ccccc2)O1)NCc1ccccc1F | -2 | · | -1 | -4 | -2
C[C@@H]1CCCCO[C@H](CN(C)Cc2ccc(C(F)(F)F)cc2)[C@H](C)CN([C@H](C)CO)C(=O)c2cc(NS(=O)(=O)c3cccs3)ccc2O1 | 16* | · | 1 | · | -9
C[C@H](CO)N1C[C@H](C)[C@H](CN(C)S(=O)(=O)c2ccc(C#N)cc2)Oc2ncc(-c3ccccc3)cc2C1=O | -5 | · | -2 | -7 | -2
COc1cc(/C=C/C(=O)OCC(=O)N2CCc3ccccc3C2)ccc1O | -1 | 3 | -5 | -1 | 3
C#CCOCCOCCOCCNc1nc(N2CCN(C(=O)[C@H](CCCCN)n3cc([C@@H](N)[C@H](C)CC)nn3)CC2)nc(N2CCN(C(=O)[C@H](CCCCN)n3cc([C@@H](N)CC(N)=O)nn3)CC2)n1 | · | 0 | 60* | -2 | -9
Cc1cc2nc3ccc(=[N+](C)C)cc-3sc2cc1N | · | -22 | · | · | ·
C[C@H]1CN([C@@H](C)CO)S(=O)(=O)c2ccc(C3=CCCCC3)cc2O[C@@H]1CN(C)C(=O)Cc1ccccc1 | 15* | · | 6 | -24 | 8
O=C(CNc1ccccc1)Nc1cccc2ccccc12 | 0 | -13 | -2 | 3 | 4
NNC(=O)c1ccccc1-n1cccc1 | 22* | -11 | -1 | -2 | 0
Cc1ccc2ccc3ccc(C)nc3c2n1 | 0 | -3 | 0 | -14 | 1
CCCCN(CCCC)S(=O)(=O)c1c(C)[nH]c(=O)[nH]c1=O | 22* | 4 | -2 | 3 | 9
CC(Oc1ccc(S(=O)(=O)N2CCCC2)cc1[N+](=O)[O-])C(=O)NC(C)c1ccccc1 (stereo unspecified) | -1 | 6 | 11 | -3 | 0
Clc1cc(Br)ccc1OCCN1CCOCC1 | 26* | 8 | 5 | -2 | -3
